The M2OR odorant receptor database

The molecules below were run against T1, UniProt E1BM68. Conditions: stereoisomer not certain.
T1 sequence (whole entry): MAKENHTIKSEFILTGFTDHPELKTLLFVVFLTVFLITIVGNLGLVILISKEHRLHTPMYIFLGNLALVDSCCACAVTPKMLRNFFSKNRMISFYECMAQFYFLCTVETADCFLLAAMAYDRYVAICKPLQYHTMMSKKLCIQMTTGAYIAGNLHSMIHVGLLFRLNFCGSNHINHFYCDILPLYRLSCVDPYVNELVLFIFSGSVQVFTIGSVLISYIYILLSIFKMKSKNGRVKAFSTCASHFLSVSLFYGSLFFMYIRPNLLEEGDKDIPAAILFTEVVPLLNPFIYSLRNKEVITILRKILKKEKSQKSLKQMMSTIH
Method in brief: (§1)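 Whether a receptor–molecule pair is responsive (active) rests on the original authors' judgment that its measured signal was statistically different from baseline. Pairs without that judgment are non-responsive (inactive). Sources used varied assay methods, commonly transient luciferase assays in mammalian cell lines.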
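Also: active if original authors judged signal statistically different from baseline.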

Odorant receptor agonist call, inactive:
CCc1cnc(C)c(C)n1
COC1=C(C)OC(C)C1=O (stereo not given)

Odorant receptor agonist call, active:
CC(=O)c1nccnc1C
C=Cc1cnccn1
Cc1cnc(C)cn1
CCc1nccnc1C(C)=O
CC(=O)c1cnccn1
CC1CCc2nccnc21 (stereo not given)
Cc1cnccn1
Cc1nccnc1C
Cc1cnc(C)c(C)n1
COc1nccnc1CC(C)C
CCc1nccnc1OC
CC1=NC(C)C(C)S1 (stereo not given)

These molecules were tested against T2, UniProt E9Q9Z6. Conditions: stereoisomer not certain.
T2 sequence (whole entry): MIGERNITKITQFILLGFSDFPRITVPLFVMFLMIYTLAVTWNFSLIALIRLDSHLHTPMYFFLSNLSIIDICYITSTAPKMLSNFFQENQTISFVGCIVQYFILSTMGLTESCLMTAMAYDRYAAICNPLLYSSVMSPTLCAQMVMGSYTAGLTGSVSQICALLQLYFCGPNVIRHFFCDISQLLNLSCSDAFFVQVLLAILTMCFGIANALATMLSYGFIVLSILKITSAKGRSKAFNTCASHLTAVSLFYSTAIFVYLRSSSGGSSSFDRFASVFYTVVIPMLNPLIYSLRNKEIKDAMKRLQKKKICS
Method in brief: as §1

Odorant receptor agonist call, active:
OC1CCCCCCCCCCCCCC1
O=C1C=CCCCCCCCCCCCCO1
O=C1CCCC=CCCCCCCCCCC1
O=C1CCCCCCCCCCCCCC1
CCCCCCCCCCCCCC(C)=O
O=C1CCCCCCC=CCCCCCCC1
CC1CC=CCCCCCCCCC(=O)C1 (stereo not given)
CC1CCCCCCCCCCCC(=O)C1 (stereo not given)
CC1CCCCCCCCCCCCC(=O)C1 (stereo not given)
CC(=O)c1c(C)c([N+](=O)[O-])c(C(C)(C)C)c([N+](=O)[O-])c1C

Odorant receptor agonist call, inactive:
O=C1CCCCCCCCCC1
O=C1CCCCCC=CCCCCCCCCO1
CC1C(C)(C)C2=C(C(=O)CCC2)C1(C)C (stereo not given)
O=C1CCCCCCCCC1
CCC(=O)OCC(C)(C)OC(C)C1CCCC(C)(C)C1 (stereo not given)
CCCCCCCC(=O)CCCCCCC
C1CCCCCCCCCCCCCC1

The molecules below were run against T3, UniProt E9QAT7. Conditions: stereoisomer not certain.
T3 sequence (whole entry): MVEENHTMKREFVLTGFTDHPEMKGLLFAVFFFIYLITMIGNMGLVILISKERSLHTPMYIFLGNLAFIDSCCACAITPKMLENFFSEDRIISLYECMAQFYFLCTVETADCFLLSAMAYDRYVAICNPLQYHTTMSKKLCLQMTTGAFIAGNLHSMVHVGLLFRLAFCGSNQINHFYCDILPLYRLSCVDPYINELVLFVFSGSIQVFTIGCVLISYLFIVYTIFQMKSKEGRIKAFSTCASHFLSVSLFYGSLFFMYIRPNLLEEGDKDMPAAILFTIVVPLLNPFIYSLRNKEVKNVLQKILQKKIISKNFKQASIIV
Method in brief: as §1

Odorant receptor agonist call, inactive:
CC(=O)c1nccnc1C
C=Cc1cnccn1
Cc1cnc(C)cn1
CCc1nccnc1C(C)=O
CC(=O)c1cnccn1
COC1=C(C)OC(C)C1=O (stereo not given)
CC1CCc2nccnc21 (stereo not given)
Cc1cnccn1
Cc1nccnc1C
COc1nccnc1CC(C)C

Odorant receptor agonist call, active:
CCc1cnc(C)c(C)n1
Cc1cnc(C)c(C)n1
CCc1nccnc1OC
CC1=NC(C)C(C)S1 (stereo not given)
